SMILES strings stand for the structures. Active and inactive are the calls of the source. The rule behind the calls is not given here.

A short description of series [1]: Competitive inhibition of polyamine transport system-mediated [3H]-spermidine uptake in DFMO-treated human L3.6PL cells after 15 mins by Lineweaver-Burk plot analysis in presence of aminoguanidine. The method, boiled down:
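3H-spermidine uptake in L3.6pl cells in HBSS (with Ca2+/Mg2+) at 37 °C for 15 min, with 3H-Spd fixed at 1 μM and PTI at 0–3 μM. Cells were lysed in 0.1% SDS, counted by scintillation and normalized to BCA protein.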

The species named for series [2] is Homo sapiens. Put plainly: Inhibition of polyamine transport system-mediated [3H]-spermidine uptake in DFMO-treated human L3.6PL cells after 48 hrs in presence of spermine and aminoguanidine.
Series [3] is described as follows: Cytotoxicity against human L3.6PL cells assessed as growth inhibition after 48 hrs by MTS assay. Type of series: cell-based.
Series [4] can be described thus: Inhibition of polyamine transport system-mediated [3H]-spermidine uptake in DFMO-treated human L3.6PL cells after 48 hrs in presence of spermidine and aminoguanidine.
The test system of series [5] is CHO. Put plainly: Cytotoxicity against CHO cells assessed as growth inhibition after 48 hrs by MTS assay in presence of aminoguanidine. The format is cell-based, Cricetulus griseus. The conditions noted are these: for IC50: Cricetulus griseus, CHO; for IC10: chinese hamster, cho. The method, boiled down:
(§1)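 CHO and transport-deficient CHO-MG* cells (CHO-MG* medium with 2 μg/mL L-proline) plated at 10 000 cells/mL and pretreated 24 h with 1 mM aminoguanidine. Compound in PBS added after overnight incubation, then 48 h at 37 °C, 5% CO2. Growth read by MTS formazan absorbance at 490 nm against untreated control.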

The nature of series [6]: Inhibition of polyamine transport system-mediated [3H]-spermidine uptake in DFMO-treated CHO cells after 48 hrs in presence of spermidine and aminoguanidine. The conditions noted are these: Cricetulus griseus.
The subject of series [7] is CHO-MG. Put plainly: Cytotoxicity against polyamine transport-deficient CHO-MG cells assessed as growth inhibition after 48 hrs by MTS assay in presence of aminoguanidine. Type of series: ADME, cell-based. The conditions noted are these: Cricetulus griseus. The procedure, abridged: as §1
The nature of series [8]: Cytotoxicity against human L3.6PL cells assessed as growth inhibition after 48 hrs by MTS assay in presence of aminoguanidine. The format is cell-based. The conditions noted are these: for IC50: Homo sapiens, L3.6pl; for IC10: human, l3.6pl.
For series [9], the species on record is Homo sapiens. Put plainly: Inhibition of polyamine transport system-mediated [3H]-spermidine uptake in DFMO-treated human L3.6PL cells after 48 hrs in presence of putrescine and aminoguanidine.
The species entered for series [10] is Homo sapiens. The series can be described thus: Inhibition of polyamine transport system-mediated [3H]-spermidine uptake in DFMO-treated human L3.6PL cells at IC10 after 48 hrs in presence of aminoguanidine.
A short description of series [11]: Cytotoxicity against human L3.6PL cells assessed as cell viability at 0.01 uM after 48 hrs by MTS assay in presence of aminoguanidine relative to control. The format is cell-based. The conditions noted are these: read-out: Activity. The procedure, abridged: (§2)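 L3.6pl cells plated at 5000 cells/mL and pretreated 24 h with 250 μM aminoguanidine. Exposed to compound for 48 h at 37 °C. Growth read by MTS absorbance at 490 nm relative to untreated control.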

Series [12] is described as follows: Selectivity ratio of IC50 for polyamine transport-deficient CHO-MG cells to IC50 for CHO cells. Type of series: ADME, cell-based, Cricetulus griseus. The conditions noted are these: chinese hamster, polyamine transport-deficient CHO-MG cells and CHO cells; read-out: Ratio IC50.
The nature of series [13]: Cytotoxicity against human L3.6PL cells assessed as cell viability at 0.1 uM after 48 hrs by MTS assay in presence of aminoguanidine relative to control. The conditions noted are these: read-out: Activity. The format is cell-based. The procedure, abridged: as §2
Series [14] is filed under the species Homo sapiens. Put plainly: Inhibition of polyamine transport system in DFMO-treated human L3.6PL cells assessed as reduction in intracellular putrescine level at 7 uM after 48 hrs by HPLC analysis in presence of spermidine and aminoguanidine. Type of series: cell-based. The method, boiled down:
(§3)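 L3.6pl cells (450 000 per 6 mL medium with 10% FBS) pretreated 24 h with 250 μM aminoguanidine, then 48 h at 37 °C with DFMO 8 mM, Spd 1 μM, PTI 7 μM, alone or combined. Acid lysates dansylated with 1,7-diaminoheptane as internal standard and polyamines quantified by HPLC as nmol/mg BCA protein. Growth given relative to untreated control.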

The species named for series [15] is Homo sapiens. Put plainly: Inhibition of polyamine transport system in human L3.6PL cells assessed as reduction in intracellular spermidine level at 7 uM after 48 hrs by HPLC analysis in presence of aminoguanidine relative to control. Type of series: cell-based. The method, boiled down: as §3
A short description of series [16]: Cytotoxicity against human L3.6PL cells assessed as growth at 7 uM after 48 hrs in presence of spermidine and aminoguanidine relative to control. The conditions noted are these: read-out: Activity. The format is functional. The procedure, abridged:
as §3

The species entered for series [17] is Homo sapiens. Put plainly: Inhibition of polyamine transport system in human L3.6PL cells assessed as total polyamine level at 7 uM after 48 hrs by HPLC analysis in presence of spermidine and aminoguanidine relative to control. Type of series: cell-based. The procedure, abridged: as §3
The nature of series [18]: Cytotoxicity against DFMO-treated human L3.6PL cells assessed as growth at 7 uM after 48 hrs in presence of spermidine and aminoguanidine relative to control. Type of series: functional. The conditions noted are these: read-out: Activity. The method, boiled down: as §3
The species entered for series [19] is Homo sapiens. The series can be described thus: Inhibition of polyamine transport system in human L3.6PL cells assessed as reduction in intracellular spermidine level at 7 uM after 48 hrs by HPLC analysis in presence of spermidine and aminoguanidine relative to control. The format is cell-based. The procedure, abridged:
as §3

The species named for series [20] is Homo sapiens. The series can be described thus: Inhibition of polyamine transport system in DFMO-treated human L3.6PL cells assessed as reduction in intracellular spermidine level at 7 uM after 48 hrs by HPLC analysis in presence of spermidine and aminoguanidine relative to control. The format is cell-based. The method, boiled down:
as §3

For series [21], the species on record is Homo sapiens. The series can be described thus: Inhibition of polyamine transport system in DFMO-treated human L3.6PL cells assessed as total polyamine level at 7 uM after 48 hrs by HPLC analysis in presence of spermidine and aminoguanidine relative to control. The method, boiled down: as §3
Series [22] is filed under the species Homo sapiens. Put plainly: Inhibition of polyamine transport system in human L3.6PL cells assessed as total polyamine level at 7 uM after 48 hrs by HPLC analysis in presence of aminoguanidine relative to control. Type of series: cell-based. The method, boiled down:
as §3

For series [23], the species on record is Homo sapiens. The series can be described thus: Inhibition of polyamine transport system in DFMO-treated human L3.6PL cells assessed as increase in spermine level at 7 uM after 48 hrs by HPLC analysis in presence of spermidine and aminoguanidine relative to control. Set-up: scale not given: the % may be the effect or the level left. The procedure, abridged: as §3

Series [24] in a line: Cytotoxicity against human L3.6PL cells assessed as growth at 7 uM after 48 hrs in presence of aminoguanidine relative to control. Type of series: functional. The conditions noted are these: read-out: Activity. The method, boiled down: as §3
Setting [25] is: Homo sapiens, L3.6pl, read-out: EC50.

Take `Cl.NCCCCNCCCCNCc1cc(CNCCCCNCCCCN)cc(CNCCCCNCCCCN)c1`: in [1], the Ki worked out at 0.036 µM. Also, the inhibition result in series [2] and in [9] was “Active” in each case. The IC50 in series [3] is 188 µM; in [5], greater than 100 µM; in [7] it was 66.9 µM; in series [8] it was greater than 100 µM. Besides, the EC50 in series [4] (setting [25]) stood at 0.77 µM; in [6], 0.34 µM. For the same compound, the IC10 in [5] and in series [8] was 10 µM each time.

With `Cl.NCCCCNCCCCNCCCCNCc1cccc(CNCCCCNCCCCNCCCCN)c1`, in series [10], the inhibition entry is “inactive”. The EC50 result in series [4] is on record as “Not Active”. In addition, the viability at 48 h, 0.01 µM in series [11] was found to be 8%. Further, the IC50 in series [5] was 0.04 µM; in series [7], 13.4 µM; in [8] it was 7.5 µM. Besides, the IC10 in [5] and in [8] was 0.01 µM in each case. Further, in series [12], the selectivity ratio worked out at 335.

With `Cl.NCCCCNCCCCNCc1cccc(CNCCCCNCCCCN)c1`, in [10], the inhibition entry was “inactive”. Also, the viability at 48 h, 0.1 µM in series [13] stood at 8%. Further, the EC50 result in series [4] is reported as “Not Active”. Further, the 50% inhibitory concentration (IC50) amounted to 0.028 µM in series [5], 30 µM in series [7] and 52.2 µM in [8]. For the same compound, the IC10 is 0.01 µM in series [5] and 0.1 µM in series [8]. Further, in series [12], the selectivity ratio is 1070.

Turning to `Cl.NCCCCNCCCCNCc1ccc(CNCCCCNCCCCN)cc1`, in series [5], the IC50 was 0.027 µM and the IC10 amounted to 0.001 µM. Further, the selectivity ratio in series [12] is 727.

For the compound `Cl.NCCCNCCCCNCCCNC(=O)c1cc(C(=O)NCCCNCCCCNCCCN)cc(C(=O)NCCCNCCCCNCCCN)c1`, the EC50 result in series [4] is reported as “Not Active”. In series [8], the concentration for half-maximal inhibition (IC50) was determined as 47.5 µM and the IC10 came to 8 µM.

As to `NCCCCNCCCCNCc1c2ccccc2cc2ccccc12`, the selectivity ratio in series [12] is 148.

In the case of `Cl.NCCCC[C@H](N)C(=O)NCCCNCCCCNCCCN`, the concentration for an effect of 10% (IC10) in series [5] and in series [8] was greater than 100 µM throughout.

Regarding `Cl.NCCCCNCCCCNC(=O)c1cc(C(=O)NCCCCNCCCCN)cc(C(=O)NCCCCNCCCCN)c1`, the Ki in series [1] was 0.398 µM. Moreover, the EC50 in series [4] (setting [25]) came to 89.8 µM; in series [6] it was 60 µM. Further, the IC50 in series [5], in series [7] and in [8] was greater than 100 µM each time. Moreover, the IC10 in [5] and in series [8] was greater than 100 µM in each case.

Consider `CNCCCCNCCCCNCc1cc(CNCCCCNCCCCNC)cc(CNCCCCNCCCCNC)c1.Cl`, for which, in series [1], the Ki turned out to be 0.055 µM. Moreover, the inhibition entry in series [14] was “Active”. The half-inhibitory concentration (IC50) in series [3] was 183 µM; in series [5] it was greater than 100 µM; in series [7], 122 µM; in [8], greater than 100 µM. Further, the inhibition was found to be 27% in series [15], 33% in series [19] and 87% in [20]. Also, the values for the growth at 7 µM in series [16], in series [18] and in series [24] were 88%, 70% and 117%, respectively. Also, the Activity in series [17] turned out to be 37.4 nmol/mg; in [21], 19.9 nmol/mg; in [22] it was 40.4 nmol/mg; in series [23] it was 67%. Further, the EC50 came to 1.4 µM in [4] (setting [25]) and 0.42 µM in series [6]. Also, the IC10 in series [5] and in series [8] was 10 µM throughout.

On to `Cl.NCCCCNCCCCNCCCCNC(=O)c1cc(C(=O)NCCCCNCCCCNCCCCN)cc(C(=O)NCCCCNCCCCNCCCCN)c1`, for which, in series [10], the inhibition entry is “inactive”. The EC50 entry in [4] is on record as “Not Active”. The IC50 amounted to 16 µM in [5], 69.1 µM in [7] and 9.7 µM in [8]. Besides, the IC10 in [5] and in series [8] was 1 µM throughout. In addition, the selectivity ratio in series [12] stood at 4.3.

These data come from ChEMBL document CHEMBL3124839, “Polyamine transport inhibitors: design, synthesis, and combination therapies with difluoromethylornithine” (J Med Chem, 2014).
